Measurements as given in ChEMBL document CHEMBL1125193, “3-(5-Alkyl-4-hydroxy-3-methoxy-1-naphthalenyl)-2-methyl-2-propenoic acids as orally active inhibitors of IL-1 generation” (J Med Chem, 1991).

Tests used:
Homo sapiens = species: Homo sapiens; experiment: Concentration to inhibit human monocyte in blood (IL 1 Generation); assay type: functional
In short: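 Human monocytes stimulated with LPS ± compound; IL-1 by LAF assay, quantified against a recombinant human IL-1 standard curve. IC50 by least-squares method, mean of two or more experiments.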

Rattus norvegicus [1] = experiment: Percent inhibition was measured by in vivo by air pouch model on five rats by local administration at 100 uM; assay type: functional
In short: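 Rat CMC-LPS air-pouch model, 5 rats per group. Compound dissolved in 5% EtOH-RPMI 1640 with 30% heat-inactivated autologous serum, given locally to 100 μM final exudate concentration at 30 min before and just before LPS. Exudate collected 4 h after LPS; IL-1 by LAF assay against recombinant human IL-1α standard.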

[2] = Half life was measured as time taken to reach the half of the initial dose in the blood after oral administration to male F344 rats; assay type: ADME, organism-based; conditions: F344, rat
In short: (§1)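 Plasma half-life after a single oral dose of 50 mg/kg to male F344 rats; mean ± SEM, 2-3 rats per compound.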

[3] = Area under curve was measured from the graph obtained from concentration Vs time after oral administration to male F344 rats; assay type: ADME, organism-based; conditions: F344, rat, in vivo
In short: (§2)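 Plasma AUC over 0-4 h from concentration-time course after a single oral dose of 50 mg/kg to male F344 rats; mean ± SEM, 2-3 rats per compound.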

Rattus norvegicus [4] = species: Rattus norvegicus; experiment: Concentration to inhibit rat macrophase […] (IL 1 Generation); assay type: functional
In short: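 Rat (Fisher) peritoneal macrophages elicited by i.p. 2.5% glycogen and harvested after 4 days. Adherent cells (0.5 × 10^6/well, RPMI 1640 + 1% heat-inactivated normal rat serum, 1.5 h at 37 °C) cultured 4 h with LPS 1 ng/mL ± compound. Intracellular IL-1 by LAF assay against recombinant human IL-1α standard; IC50 by least squares, mean of duplicates.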

Rattus norvegicus [5] = experiment: Percent inhibition was measured in vivo by air pouch model on five rats by oral administration at 200 uM; assay type: functional
In short: (§3)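 Rat CMC-LPS air-pouch model, 5 rats per group. Compound given orally in 0.5% methyl cellulose 2 h before LPS at 200, 50 or 25 mg/kg. Exudate collected 4 h after LPS; extra- and intracellular IL-1 by LAF assay against recombinant human IL-1α standard.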

Rattus norvegicus [6] = experiment: Percent inhibition was measured in vivo by air pouch model on five rats by oral administration at 50 uM; assay type: functional; conditions: in the assay text read “50 mg/kg” for “50 uM”; in short: as §3
[7] = Half life was measured as time taken to reach the half of the initial dose in the blood; assay type: ADME, tissue-based; in short: as §1
[8] = Half life was measured as time taken to reach the half of the initial dose in air pouch exudate; assay type: ADME
In short: (§4)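 Male F344 rats given 50 mg/kg orally; drug measured in air-pouch exudate, with concentration at 6 h post-dose and exudate half-life derived; mean ± SEM of 5 rats.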

Rattus norvegicus [9] = experiment: Percent inhibition was measured on untreated rat paw at a dose of 25 mg/kg; assay type: functional
In short: (§5)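 Rat adjuvant arthritis. Compound given orally once daily from first day of adjuvant treatment at 12.5-100 mg/kg. Adjuvant-untreated paw swelling measured by plethysmometer on day 15; inhibition versus control. Mean ± SEM of 6-10 animals.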

Rattus norvegicus [10] = experiment: Percent inhibition was measured on untreated rat paw at a dose of 50 mg/kg; assay type: functional; in short: as §5
Rattus norvegicus [11] = experiment: Percent swelling was measured on untreated rat paw at a dose of 50 mg/kg; assay type: functional; in short: as §5
Rattus norvegicus [12] = experiment: Percent swelling was measured on untreated rat paw at a dose of 100 mg/kg; assay type: functional; in short: as §5
Rattus norvegicus [13] = experiment: Percent inhibition was measured on untreated rat paw at a dose of 100 mg/kg; assay type: functional; in short: as §5
[14] = Area under curve was measured from the graph obtained from concentration Vs time; assay type: ADME; in short: as §2
Rattus norvegicus [15] = experiment: Percent swelling was measured on untreated rat paw at a dose of 25 mg/kg; assay type: functional; in short: as §5
Rattus norvegicus [16] = experiment: Percent swelling was measured on untreated rat paw at a dose of 12.5 mg/kg; assay type: functional; in short: as §5
Rattus norvegicus [17] = experiment: Percent inhibition was measured on untreated rat paw at a dose of 12.5 mg/kg; assay type: functional; in short: as §5
[18] = C6h was measured as concentration obtained after 6 hr of oral administration in air pouch exudate; assay type: ADME; conditions: read-out: C6h; in short: as §4
[19] = C6h was measured as concentration obtained after 6 hr of oral administration in air pouch exudate after oral administration to male F344 rats; assay type: ADME, organism-based; conditions: F344, rat, read-out: C6h; in short: as §4
[20] = Half life was measured as time taken to reach the half of the initial dose in air pouch exudate after oral administration to male F344 rats; assay type: ADME, organism-based; conditions: F344, rat; in short: as §4
Rattus norvegicus [21] = experiment: Percent inhibition was measured in vivo by air pouch model on five rats by oral administration at 25 uM; assay type: functional; conditions: in the assay text read “25 mg/kg” for “25 uM”; in short: as §3
Rattus norvegicus [22] = species: Rattus norvegicus; experiment: Percent swelling was measured on untreated rat paw at different dosage forms; assay type: functional; in short: as §5
Rattus norvegicus [23] = species: Rattus norvegicus; experiment: Percent inhibition was measured on untreated rat paw at different dosage forms; assay type: functional; in short: as §5
[24] = in the assay text read “at 200 mg/kg” for “at 200 uM”
[25] = in the assay text read “200 mg/kg” for “200 uM”

Row | Structure (SMILES) | IC50 (Homo sapiens) [nM] | Inhibition (Rattus norvegicus [1]) [%] | half-life [2] [h] | AUC [3] [µg·h/mL] | IC50 (Rattus norvegicus [4]) [nM] | Inhibition (Rattus norvegicus [5]; [24]) [%] | Inhibition (Rattus norvegicus [6]) [%] | inhibition in vivo at 25 mg/kg (Rattus norvegicus [9]) [%] | inhibition in vivo at 50 mg/kg (Rattus norvegicus [10]) [%] | Swelling (Rattus norvegicus [11]) [%] | Swelling (Rattus norvegicus [12]) [%] | inhibition in vivo at 100 mg/kg (Rattus norvegicus [13]) [%] | Swelling (Rattus norvegicus [15]) [%] | Swelling (Rattus norvegicus [16]) [%] | Inhibition (Rattus norvegicus [5]; [25]) [%] | inhibition in vivo at 12.5 mg/kg (Rattus norvegicus [17]) [%] | other results
1 | CCc1cccc2c(/C=C(\C)C(=O)O)cc(OC)c(O)c12 | 4800 | 85 | 0.44 | 108 | 2000 | 36 |  |  |  |  |  |  |  |  |  |  | 
2 | CCCc1cccc2c(/C=C(/C)C(=O)O)cc(OC)c(O)c12 | 1000 | 87 |  |  | 1100 |  | 33 | 8 | 46.6 | 29.5 | 25.6 | 53.6 | 50.8 | 45.8 | 86 | 17 | half-life [7]: 1.07 h; half-life [8]: 2.05 h; AUC [14]: 189 µg·h/mL; concentration at 6 h [18]: 1940 ng/mL
3 | CCc1cccc2c(/C=C(/C)C(=O)O)cc(OC)c(O)c12 | 3000 | 94 | 1.72 | 418 | 1400 |  | 65 | 34.1 | 38.8 | 33.8 | 26.8 | 51.4 | 36.4 | 44.1 | 91 | 20.1 | concentration at 6 h [19]: 8760 ng/mL; half-life [20]: 4.15 h; Inhibition (Rattus norvegicus [21]): 40%
4 | CCCc1cccc2c(/C=C(\C)C(=O)O)cc(OC)c(O)c12 | 1000 | 91 | 1.07 | 60.4 | 1000 | 67 | 4 |  |  |  |  |  |  |  |  |  | 
5 | COc1ccc2c(c1)c(CC(=O)O)c(C)n2C(=O)c1ccc(Cl)cc1 [INDOMETHACIN] |  |  |  |  |  |  |  |  |  |  |  |  |  |  |  |  | Swelling (Rattus norvegicus [22]): 28.8%; Inhibition (Rattus norvegicus [23]): 47.8%
